Data taken from ChEMBL document CHEMBL1133085, “Synthesis, antibacterial, and cytotoxic evaluation of certain 7-substituted norfloxacin derivatives” (2000).
In brackets after ≈: the same amount, converted by molar mass.

Experiments:
Assay type in all cases: functional
UO-31 = assay: In vitro inhibitory activity for human renal cancer cell line UO-31 was determined.
Summary of the method: (§1)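 NCI in vitro human tumour cell line panel screen. Growth inhibition is expressed as log GI₅₀ (M), the concentration reducing cell growth to 50% of controls. The mean is the average log GI₅₀ across all cell lines tested.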

[1] = Mean value (average log GI50) over all cell lines tested; summary of the method: as §1
CAKI-1 = assay: In vitro inhibitory activity for human renal cancer cell line CAK-1 was determined.; summary of the method: as §1
RXF 393 = assay: In vitro inhibitory activity for human renal cancer cell line RXF-393 was determined.; summary of the method: as §1
Proteus vulgaris = assay: In vitro antimicrobial activity against Proteus vulgaris was determined
Summary of the method: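 MIC determined in Mueller-Hinton broth inoculated at 1-5 × 10⁵ CFU/mL. DMSO serial dilutions of compounds were used, with a top final concentration of 300 µM and DMSO at most 1%. Incubation was at 37 °C for 20-72 h. Growth was judged by turbidity or microscopy. Vehicle and reference controls were included, with duplicate assays.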

Enterococcus faecalis = assay: In vitro antimicrobial activity against Enterococcus faecalis (vancomycin-resistant) was determined
Summary of the method: (§2)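 Broth dilution in tryptic soy broth with 7% calf serum against clinical isolates (vancomycin-resistant E. faecalis; erythromycin/ampicillin-resistant S. pneumoniae) at 1-5 × 10⁵ CFU/mL. DMSO serial dilutions were added 1:100, giving a top concentration of 300 µM and at most 1% DMSO. Incubated 20-72 h at 37 °C. MIC (µM) read by visual turbidity or microscopy. Vehicle and reference controls; duplicate.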

[2] = In vitro antimicrobial activity against Mycobacterium ranae was determined
Summary of the method: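 MIC determined in brain heart infusion broth containing 1-5 × 10⁵ CFU/mL. Compounds in DMSO were serially diluted, starting at 300 µM final with 1% DMSO maximum. Incubation was at 37 °C for 20-72 h, with visual turbidity or microscope read-out. Vehicle and reference controls were included, and assays were run in duplicate.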

Staphylococcus aureus = assay: In vitro antimicrobial activity against Staphylococcus aureus (methicillin-resistant) was determined
Summary of the method: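 MRSA in Mueller-Hinton broth at 1-5 × 10⁵ CFU/mL. Compound serial dilutions in 100% DMSO were added 1:100, giving a maximal test concentration of 300 µM and at most 1% DMSO. Plates were held 20-72 h at 37 °C. MIC (µM) was taken from visual turbidity or microscopic growth. Vehicle and reference-agent controls; run in duplicate.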

Escherichia coli = assay: In vitro antimicrobial activity against Escherichia coli was determined
Summary of the method: (§3)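 Broth microdilution MIC in nutrient broth with 1-5 × 10⁵ CFU/mL inoculum. Compounds were dissolved in 100% DMSO and serially diluted in DMSO, starting at 300 µM final with at most 1% DMSO. Plates were incubated at 37 °C for 20-72 h. MIC was read by visual turbidity or microscopy. Vehicle and reference controls were included, and tests were run in duplicate.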

Klebsiella pneumoniae = assay: In vitro antimicrobial activity against Klebsiella pneumoniae was determined; summary of the method: as §3
Pseudomonas aeruginosa = assay: In vitro antimicrobial activity against Pseudomonas aeruginosa was determined; summary of the method: as §3
[3] = In vitro antimicrobial activity against […] (erythromycin and ampicillin-resistant) was determined; conditions: Streptococcus pneumoniae; summary of the method: as §2

SMILES	GI50 (UO-31) [nM]	Mean [1]	GI50 (CAKI-1) [nM]	GI50 (RXF 393) [nM]	MIC (Proteus vulgaris) [µM]	MIC (Enterococcus faecalis) [µM]	MIC [2] [µM]	MIC (Staphylococcus aureus) [µM]	MIC (Escherichia coli) [µM]	MIC (Klebsiella pneumoniae) [µM]	MIC (Pseudomonas aeruginosa) [µM]	MIC [3] [µM]
C=C1CC(CN2CCN(c3cc4c(cc3F)c(=O)c(C(=O)O)cn4CC)CC2)(c2ccc(OC)cc2)OC1=O (configuration not stated)	2750	-5.19	5130	–	–	–	–	–	–	–	–	–
CCn1cc(C(=O)O)c(=O)c2cc(F)c(N3CCN(C/C(C)=N/O)CC3)cc21	39800	>-4	> 100000	> 100000	2 (≈ 0.781 µg/mL)	30 (≈ 11.7 µg/mL)	32 (≈ 12.5 µg/mL)	0.51 (≈ 0.199 µg/mL)	0.51 (≈ 0.199 µg/mL)	0.13 (≈ 0.0508 µg/mL)	16 (≈ 6.25 µg/mL)	30 (≈ 11.7 µg/mL)
CCn1cc(C(=O)O)c(=O)c2cc(F)c(N3CCN(C/C(=N/O)c4ccccc4)CC3)cc21	309	-4.53	32400	36300	3.45 (≈ 1.56 µg/mL)	> 200	55.3 (≈ 25 µg/mL)	0.44 (≈ 0.199 µg/mL)	0.86 (≈ 0.389 µg/mL)	0.22 (≈ 0.0995 µg/mL)	13.8 (≈ 6.24 µg/mL)	> 200
CCn1cc(C(=O)O)c(=O)c2cc(F)c(N3CCN(CC(=O)c4ccc(OC)cc4)CC3)cc21	–	–	–	–	0.83 (≈ 0.388 µg/mL)	> 200	> 200	6.7 (≈ 3.13 µg/mL)	0.83 (≈ 0.388 µg/mL)	0.053 (≈ 0.0248 µg/mL)	13.4 (≈ 6.26 µg/mL)	> 200
C=C1CC(CN2CCN(c3cc4c(cc3F)c(=O)c(C(=O)O)cn4CC)CC2)(c2ccccc2)OC1=O (configuration not stated)	1580	-5.47	1860	–	> 200	–	> 200	1.54 (≈ 0.779 µg/mL)	98.9 (≈ 50 µg/mL)	12.4 (≈ 6.27 µg/mL)	> 200	–
CCn1cc(C(=O)O)c(=O)c2cc(F)c(N3CCN(C/C(=N/O)c4ccc(F)cc4)CC3)cc21	132	-4.67	1910	170	6.38 (≈ 3 µg/mL)	> 200	> 200	2.13 (≈ 1 µg/mL)	6.38 (≈ 3 µg/mL)	0.21 (≈ 0.0988 µg/mL)	> 200	> 200
CCn1cc(C(=O)O)c(=O)c2cc(F)c(N3CCN(C/C(=N\O)c4ccc(Cl)cc4)CC3)cc21	28.8	-5.03	398	724	6.16 (≈ 3 µg/mL)	> 200	> 200	> 200	6.16 (≈ 3 µg/mL)	0.21 (≈ 0.102 µg/mL)	> 200	> 200
CCn1cc(C(=O)O)c(=O)c2cc(F)c(N3CCN(C/C(=N\O)c4ccc(OC)cc4)CC3)cc21	550	-4.5	6920	–	3.23 (≈ 1.56 µg/mL)	3.23 (≈ 1.56 µg/mL)	104 (≈ 50.2 µg/mL)	0.41 (≈ 0.198 µg/mL)	1.62 (≈ 0.782 µg/mL)	0.027 (≈ 0.013 µg/mL)	25.9 (≈ 12.5 µg/mL)	13 (≈ 6.27 µg/mL)
CCn1cc(C(=O)O)c(=O)c2cc(F)c(N3CCNCC3)cc21 [NORFLOXACIN]	–	–	–	–	0.16 (≈ 0.0511 µg/mL)	9.8 (≈ 3.13 µg/mL)	9.8 (≈ 3.13 µg/mL)	4.89 (≈ 1.56 µg/mL)	0.63 (≈ 0.201 µg/mL)	0.041 (≈ 0.0131 µg/mL)	1.22 (≈ 0.39 µg/mL)	19.6 (≈ 6.26 µg/mL)
